The text below walks through data of ChEMBL document CHEMBL4196140, “Spiro-Phthalides and Isocoumarins Isolated from the Marine-Sponge-Derived Fungus Setosphaeria sp. SCSIO41009” (J Nat Prod, 2018).

Converted amounts (≈) assume the structure as drawn. The source made the active and inactive calls. The calls are words filed in the database; no cut-off is given here.

The test system of one assay is Influenza A virus. Description: Antiviral activity against Influenza A virus H1N1 A/FM-1/1/47 infected in MDCK cells assessed as inhibition of virus-induced cytopathic effect after 48 hrs by MTT assay. The format is functional, organism-based.
Assay [1] deals with T1, Phosphotyrosine protein phosphatase (Mycobacterium tuberculosis) (UniProt A0A045ISB3).
T1 sequence (whole entry): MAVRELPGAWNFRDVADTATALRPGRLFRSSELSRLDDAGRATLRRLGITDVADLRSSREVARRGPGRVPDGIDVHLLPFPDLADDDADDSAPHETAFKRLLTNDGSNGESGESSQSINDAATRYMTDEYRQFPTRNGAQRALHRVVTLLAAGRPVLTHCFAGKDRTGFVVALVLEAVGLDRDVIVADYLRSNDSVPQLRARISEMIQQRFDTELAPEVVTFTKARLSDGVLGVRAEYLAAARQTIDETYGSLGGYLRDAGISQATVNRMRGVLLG
Briefly: Inhibition of Mycobacterium PTPB at 50 uM using p-nitrophenyl phosphate as substrate incubated for 10 mins followed by substrate addition and measured for 5 mins by spectrophotometric method.

Another assay has as its system Staphylococcus aureus. Description: Antimicrobial activity against Staphylococcus aureus by broth microdilution method. It counts as functional, organism-based.
A short description of assay [2]: Antioxidant activity assessed as DPPH radical scavenging activity incubated for 30 mins in dark condition. It counts as functional. An outline of the steps: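 Test samples in DMSO were mixed 1:9 with freshly made 0.2 mM DPPH in EtOH (DPPH stock level), giving final compound levels of 50, 25, 12.5, 6.25 and 3.125 μg/mL, in triplicate, with ascorbic acid as positive control. After 30 min in the dark, the fall in absorbance at 517 nm was read. Blank: EtOH instead of DPPH. Control: DMSO instead of sample. % scavenging = [1 − (sample − blank)/control] × 100. IC50 is the concentration scavenging 50% of radicals.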

The next assay relates to Colletotrichum asianum. Briefly: Antimicrobial activity against Colletotrichum asianum by broth microdilution method. The format is functional.
The subject of the next assay is Colletotrichum acutatum. Description: Antimicrobial activity against Colletotrichum acutatum by broth microdilution method. It counts as functional.

For `COC(=O)CCCc1c(OC)cc(=O)oc1C`, the inhibition entry (with Influenza A virus; in assay [1]) was “inactive” each time. Also, in the assay on Staphylococcus aureus, the outcome was inactive.

Consider `CCC[C@@H]1C[C@H]2OC(=O)c3c(cc(O)c(OC)c3O)[C@@H]2O1`, for which the inhibition entry (in the assay with Influenza A virus; in assay [1]) was “inactive” in each case. Moreover, the outcome in the assay on Staphylococcus aureus was inactive.

In the case of `CCC[C@H]1C[C@H](O)[C@]2(OC(=O)c3c2cc(OC)c(OC)c3O)O1`, the inhibition entry (in the assay with Influenza A virus; in assay [1]) was “inactive” in each case. For the same molecule, the outcome with Staphylococcus aureus was inactive.

`CC[C@H](O)[C@H]1C[C@H]2OC(=O)c3c(cc(OC)c(OC)c3O)[C@H]2O1`: the inhibition entry (with Influenza A virus; in assay [1]) was “inactive” in each case. Also, the outcome with Staphylococcus aureus was inactive.

Regarding `COc1cc2c(c(O)c1OC)C(=O)O[C@@H]1C[C@H](CCC(=O)O)O[C@H]21`, the inhibition entry (with Influenza A virus; in assay [1]) was “inactive” in each case. Also, the result in the assay with Staphylococcus aureus was inactive.

For the molecule `O=C1O[C@H]([C@@H](O)CO)C(O)=C1O` [ASCORBIC ACID], the IC50 in assay [2] is 39 µM.

As for `CCC[C@@H]1C[C@H]2OC(=O)c3c(cc(OC)c(OC)c3O)[C@@H]2O1`, the inhibition result (in the assay with Influenza A virus; in assay [1]) was “inactive” throughout. In the assay on Staphylococcus aureus, the outcome was inactive.

For `CCCC(=O)CC[C@H]1OC(=O)c2c1cc(O)c(OC)c2O`, the inhibition entry (in the assay on Influenza A virus; in assay [1]) was “inactive” each time. For the same molecule, the result in the assay with Staphylococcus aureus was inactive.

`COc1cc(=O)oc(C)c1CCC(C)O` (centres undefined): the inhibition entry (with Influenza A virus; in assay [1]) was “inactive” throughout. Besides, the outcome in the assay on Staphylococcus aureus was inactive.

Turning to `C[C@@H]1C[C@@H]([C@H](O)CC2CC(=O)NC(=O)C2)C(=O)[C@@H](C)C1` [CYCLOHEXIMIDE], the MIC against Colletotrichum asianum worked out at 80 µg/mL (≈ 284 µM); with Colletotrichum acutatum, 40 µg/mL (≈ 142 µM).

As to `CCCCc1c(OC)cc(=O)oc1C`, the inhibition entry (in the assay with Influenza A virus; in assay [1]) was “inactive” in each case. Also, the result in the assay on Staphylococcus aureus was inactive.

With `CCC(O)Cc1c(OC)cc(=O)oc1C` (centres undefined), the inhibition result (in the assay on Influenza A virus; in assay [1]) was “inactive” each time. For the same molecule, in the assay on Staphylococcus aureus, the outcome was inactive.

For the molecule `COc1cc2c(c(O)c1OC)C(=O)O[C@@H]1C[C@H](C[C@@H](C)O)O[C@H]21`, the inhibition entry (in the assay with Influenza A virus; in assay [1]) was “inactive” each time. Further, the outcome with Staphylococcus aureus was inactive.

`CCC[C@H]1C[C@H](O)[C@@]2(OC(=O)c3c2cc(OC)c(OC)c3O)O1`: the inhibition result (in the assay with Influenza A virus; in assay [1]) was “inactive” each time. Further, the result in the assay on Staphylococcus aureus was inactive.

With `CCC[C@H]1C[C@H]2OC(=O)c3c(cc(OC)c(O)c3O)[C@H]2O1`, the inhibition entry (in the assay with Influenza A virus; in assay [1]) was “inactive” throughout. Besides, the IC50 in assay [2] is 38 µM. The result with Staphylococcus aureus was inactive.

With `COCc1c(O)cc(C)c2c1Oc1c(C)cc(O)c(C)c1OC2=O`, the inhibition result (in the assay on Influenza A virus; in assay [1]) was “inactive” in each case. Also, the MIC amounted to 160 µg/mL (≈ 484 µM) in the assay on Colletotrichum asianum and 310 µg/mL (≈ 938 µM) in the assay on Colletotrichum acutatum. In addition, the outcome with Staphylococcus aureus was inactive.

As to `CCC[C@H]1C[C@H]2OC(=O)c3c(cc(OC)c(OC)c3O)[C@@H]2O1`, the inhibition result (with Influenza A virus; in assay [1]) was “inactive” throughout. The result with Staphylococcus aureus was inactive.

As to `CCCC(=O)CC[C@@H]1OC(=O)c2c1cc(OC)c(OC)c2O`, the inhibition result (with Influenza A virus; in assay [1]) was “inactive” throughout. In addition, the result in the assay with Staphylococcus aureus was inactive.

Take `CCCCC1=C(OC)C(=O)OC1(C)O` (racemic): the inhibition entry (with Influenza A virus; in assay [1]) was “inactive” in each case. Moreover, the result in the assay with Staphylococcus aureus was inactive.

On to `COc1cc2c(c(O)c1OC)C(=O)O[C@@H]1C[C@H](CCCO)O[C@H]21`, for which the inhibition entry (in the assay on Influenza A virus; in assay [1]) was “inactive” in each case. In the assay with Staphylococcus aureus, the result was inactive.

`CC[C@@H](O)[C@H]1C[C@H]2OC(=O)c3c(cc(OC)c(OC)c3O)[C@H]2O1`: the inhibition entry (in the assay on Influenza A virus; in assay [1]) was “inactive” each time. Also, the outcome with Staphylococcus aureus was inactive.

With `CCCCc1c(OC)cc(=O)oc1CO`, the inhibition entry (with Influenza A virus; in assay [1]) was “inactive” in each case. The outcome in the assay on Staphylococcus aureus was inactive.

Regarding `COc1cc(=O)oc(C)c1CCCC(=O)O`, the inhibition result (in the assay on Influenza A virus; in assay [1]) was “inactive” in each case. Besides, in the assay on Staphylococcus aureus, the outcome was inactive.

For the molecule `CCCCOCc1c(O)cc(C)c2c1Oc1c(C)cc(O)c(C)c1OC2=O`, the inhibition entry (in the assay on Influenza A virus; in assay [1]) was “inactive” each time. Also, the MIC against Colletotrichum asianum and against Colletotrichum acutatum was 630 µg/mL (≈ 1690 µM) each time. In addition, in the assay on Staphylococcus aureus, the outcome was inactive.
